# From ChEMBL document CHEMBL1133763, “Synthesis and immunosuppressive activity of novel prodigiosin derivatives” (J Med Chem, 2000)
# Columns and labels:
# Mus musculus [1] = species on record: Mus musculus; experiment: The concentration inhibiting 50% cell proliferation of murine Splenocytes induced by the mitogen Concanavalin A of mice; assay type: functional
# Method in brief: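 Spleens from C57Bl/6 mice; splenocytes at 4 × 10^5 cells/well in triplicate with Con A 1.7 µg/mL and varying compound concentrations in complete RPMI 1640. 72 h at 37 °C, 5% CO2; [3H]thymidine 0.2 µCi/well during final 18 h; uptake counted by scintillation. IC50 from % inhibition of cpm versus control; mean ± SD of ≥3 experiments.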
# B16 [2] = experiment: Cytotoxicity, ability to inhibit viability of murine resting lymphocytes, murine B16 melanoma cells and human K562 erythroleukemia cells by 50% by […]; assay type: functional, cell-based; details: Mus musculus
# Method in brief: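 Murine resting lymphocytes (4 × 10^5 cells/well), murine B16 melanoma and human K562 cells (1 × 10^5 cells/well each) seeded in triplicate with a range of compound concentrations in complete RPMI 1640 (10% inactivated FCS); DMSO stocks at 2 mg/mL diluted at use. MTT added for last 4 h of 48 h culture; formazan dissolved in HCl–2-propanol, OD 570/690 nm; IC50 from % inhibition versus control.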
# B16 [3] = experiment: Selectivity index was evaluated; assay type: functional, Mus musculus
# Method in brief: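 Ratio of mean IC50 for MTT viability in K562, B16 and resting lymphocytes (averaged over the three) to IC50 for Con A-stimulated splenocyte proliferation.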
# Mus musculus [4] = experiment: Dose able to reduce by 50% the thickness increase compared to controls by DTH Assay on mice after daily dose by ip route for 6 days; assay type: functional; details: 144 h
# Method in brief: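 Female C57Bl/6 mice, 8-9 weeks, primed iv with 1 × 105 SRBC in saline; footpad challenge 5 days later with 1 × 108 SRBC. Compound in Cremophor ELP/ethanol (6.5:3.5) given ip daily for 6 days from priming day at several doses. Footpad swelling by dial micrometer 24 h post-challenge; ED50 = dose halving swelling increase; 10 animals/group, ≥3 experiments.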
# Mus musculus [5] = experiment: The Toxicity of compound was measured by DTH Assay on mice after giving compound daily by ip route for 6 days at different doses; assay type: organism-based; details: in vivo, 144 h
# Method in brief: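 Female C57Bl/6 mice, 8-9 weeks old, were primed iv with 1 × 10^5 SRBC and challenged in the footpad with 1 × 10^8 SRBC five days later. Compound in Cremophor ELP/ethanol (6.5:3.5 v:v) was given ip daily for 6 days from priming. Value is the minimal daily dose causing weight loss, hair ruffling or occasionally death, as mean ± SD of ≥3 experiments, 10 mice/group.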
SMILES,IC50 (Mus musculus [1]) [µg/mL],IC50 (B16 [2]) [µg/mL],Selectivity index (B16 [3]),ED50 (Mus musculus [4]) [mg/kg],Toxicity (Mus musculus [5]) [mg/kg]
CCCCCCCCCCCC1=N/C(=C\c2[nH]c(C(=O)NCC)cc2OC)C=C1,> 1,> 1,–,–,–
CCCCCC1=N/C(=C\c2[nH]c(-c3ccc[nH]3)cc2OC)C=C1,0.02,0.079,4,–,–
C1=C/C(=C/c2[nH]c(-c3ccc[nH]3)cc2OCc2ccccc2)N=C1CC1CCCCC1,0.0021,0.151,72,–,–
COc1cc(-c2ccc[nH]2)[nH]c1/C=C1/C=C2CCCCC2=N1,0.0185,0.12,6,–,–
CCCCCCCCCCCC1=N/C(=C\c2[nH]c(-c3cccs3)cc2OCc2ccccc2)C=C1,> 1,> 1,–,–,–
CC1=N/C(=C\c2[nH]c(-c3ccc[nH]3)cc2OCc2ccccc2)C=C1,0.0079,0.083,10,–,–
COc1cc(-c2ccc[nH]2)[nH]c1/C=C1/C=CC(CCCCCC(=O)O)=N1,> 1,> 1,–,–,–
COc1cc(-c2ccc[nH]2)[nH]c1/C=C1/C=CC(CCCCCCCCCCC(=O)O)=N1,> 1,> 1,–,–,–
C1=C/C(=C/c2[nH]c(-c3ccc[nH]3)cc2OCc2ccccc2)N=C1Cc1ccccc1,0.0065,0.279,43,–,–
CCCCCC1=N/C(=C\c2[nH]c(-c3ccc[nH]3)cc2OCc2ccccc2)C=C1,0.0049,0.083,17,–,–
CCCCCCCCCCC1=N/C(=C\c2[nH]c(-c3ccc[nH]3)cc2OC)C=C1,0.0018,0.156,87,–,–
C1=C(OCc2ccccc2)/C(=C/c2ccc[nH]2)N=C1c1ccc[nH]1,0.0153,0.181,12,–,–
CCCCCCCCCCCCCCCC1=N/C(=C\c2[nH]c(-c3ccc[nH]3)cc2OC)C=C1,0.0163,1.24,76,–,–
COc1cc(-c2ccc[nH]2)[nH]c1/C=C1/C=CC(CCCCCCO)=N1,0.0564,0.787,14,–,–
CCCCCCCCCCCC1=N/C(=C\c2[nH]c(-c3cc4cc(Cl)ccc4[nH]3)cc2OC)C=C1,> 1,> 1,–,–,–
CCCCCCCCCCCC1=N/C(=C\c2[nH]c(-c3cc4cc(OC)ccc4[nH]3)cc2OC)C=C1,0.128,> 1,–,–,–
COC(=O)CCCCCC1=N/C(=C\c2[nH]c(-c3ccc[nH]3)cc2OC)C=C1,> 1,> 1,–,–,–
CC1=N/C(=C\c2[nH]c(-c3ccc(C)[nH]3)cc2OCc2ccccc2)C=C1,0.0041,0.077,–,–,–
CCCCCCCCCCCC1=N/C(=C\c2[nH]c(-c3ccc[nH]3)cc2OCCC)C=C1,0.0056,0.322,58,1,2
CCCCCCCCCCCC1=N/C(=C\c2[nH]c(-c3ccccc3)cc2OC)C=C1,> 1,> 1,–,–,–

SMILES,IC50 (Mus musculus [1]) [µg/mL],IC50 (B16 [2]) [µg/mL],Selectivity index (B16 [3]),ED50 (Mus musculus [4]) [mg/kg],Toxicity (Mus musculus [5]) [mg/kg]
CCCCCCCC1=N/C(=C\c2[nH]c(-c3ccc[nH]3)cc2OC)C=C1,0.0056,–,29,–,–
CCCCCCCCCCCC1=N/C(=C\c2[nH]c(-c3ccc[nH]3)cc2OCC)C=C1,0.0018,0.193,107,1.2,2
CCCCCCCCCCCC1=N/C(=C\c2[nH]c(-c3ccc[nH]3)cc2OC)C=C1 [UNDECYLPRODIGININE],0.002,0.106,–,0.6,1
CCCCCCCC1=N/C(=C\c2[nH]c(-c3ccc[nH]3)cc2OCc2ccccc2)C=C1,0.0036,0.178,49,–,–
COc1cc(-c2ccc[nH]2)[nH]c1/C=C1/C=CC(CCCCCC(=O)N2CCOCC2)=N1,> 1,> 1,–,–,–
CCCCCCCCCCC1=N/C(=C\c2[nH]c(-c3ccc[nH]3)cc2OCc2ccccc2)C=C1,0.013,0.97,75,–,–
COc1cc(-c2ccc[nH]2)[nH]c1/C=C1/C=CC(CCc2ccccc2)=N1,0.0075,0.299,40,–,–
CCCCCCCCCCCC1=N/C(=C\c2[nH]c(-c3ccc[nH]3)cc2OCCCC)C=C1,–,1.51,133,1.5,3
CCCCCCCCCCCCCC1=N/C(=C\c2[nH]c(-c3ccc[nH]3)cc2OCc2ccccc2)C=C1,0.262,2.78,11,–,–
CCCCCCCCCCCC1=N/C(=C\c2[nH]c(-c3ccc[nH]3)cc2OCc2ccccc2)C=C1,0.0242,3.74,155,1.1,5
COc1cc(-c2ccc[nH]2)[nH]c1/C=C1/C=CC(CCCCCCCC#N)=N1,0.0162,0.235,14,–,–
CCCCCCCCCCCC1=N/C(=C\c2[nH]c(-c3ccc(C(C)=O)[nH]3)cc2OC)C=C1,0.1,> 1,–,–,–
CCCCCCCCCCCC1=N/C(=C\c2[nH]c(-c3ccc[nH]3)cc2O)C=C1,> 1,> 1,–,–,–
COc1cc(-c2ccc[nH]2)[nH]c1/C=C1/C=CC(CCCCCCF)=N1,0.0074,0.172,23,–,–
CCCCCCCCCCCC1=N/C(=C\c2[nH]c(-c3cc4ccccc4[nH]3)cc2OC)C=C1,0.25,> 1,–,–,–
CCCCCCCCCCCC1=N/C(=C\c2ccc(-c3ccc[nH]3)[nH]2)C=C1,0.4,1.22,3,–,–
CCCCCCCCCCCC1=N/C(=C\c2[nH]c(-c3ccc[nH]3)cc2OC(C)C)C=C1,0.0026,0.282,108,–,–
CCCCCCCCCCCC1=N/C(=C\c2[nH]c(-n3cncn3)cc2OC)C=C1,> 1,> 1,–,–,–
CCCCCCCCCCCCCC1=N/C(=C\c2[nH]c(-c3ccc[nH]3)cc2OC)C=C1,0.0014,0.282,201,0.8,1.5
